Activity calls are given as the source filed them. The calls are words filed in the database; no cut-off is given here.
Legend:
[1] = biological target: T1, Sphingosine kinase 2 (Homo sapiens) (UniProt Q9NRA0); experiment: Inhibition of SK2 (unknown origin) at 10 using sphingosine as substrate preincubated for 15 mins followed by substrate addition and measured after 60 mins by fluorescence based assay relative to control
T1 sequence (whole entry): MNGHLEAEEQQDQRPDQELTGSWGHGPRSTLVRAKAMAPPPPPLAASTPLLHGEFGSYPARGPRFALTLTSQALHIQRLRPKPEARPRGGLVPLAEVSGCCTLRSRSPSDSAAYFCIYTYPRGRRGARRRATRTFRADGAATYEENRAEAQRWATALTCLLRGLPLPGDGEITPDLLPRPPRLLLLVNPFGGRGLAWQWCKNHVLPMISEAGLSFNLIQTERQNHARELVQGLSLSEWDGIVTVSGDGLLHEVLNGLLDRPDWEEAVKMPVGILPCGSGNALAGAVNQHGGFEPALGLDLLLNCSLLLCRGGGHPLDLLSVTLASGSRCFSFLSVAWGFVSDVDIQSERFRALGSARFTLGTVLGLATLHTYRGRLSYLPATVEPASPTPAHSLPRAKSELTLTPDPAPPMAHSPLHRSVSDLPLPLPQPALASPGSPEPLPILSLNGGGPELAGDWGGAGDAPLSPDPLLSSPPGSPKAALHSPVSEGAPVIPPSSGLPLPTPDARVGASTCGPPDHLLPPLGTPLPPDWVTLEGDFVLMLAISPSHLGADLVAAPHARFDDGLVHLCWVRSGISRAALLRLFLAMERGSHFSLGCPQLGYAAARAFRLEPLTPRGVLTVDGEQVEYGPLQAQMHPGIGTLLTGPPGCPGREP
Summary of the method: (§1)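 Compound at 10 µM preincubated 15 min with SK1 (0.5 U/mL final) or SK2 (0.1 U/mL final). Sphingosine 5 µM plus ATP added; reaction 30 min (SK1) or 60 min (SK2) at room temperature. Buffer: 50 mM HEPES pH 7.5, 4 mM MgCl₂, 100 µM orthovanadate, 1 mM DTT, 0.01% Brij 35, 2 mM EGTA. Fluorescent detection reagent added for 60 min in the dark. Inhibition = 100 minus blank-corrected relative fluorescence. Triplicates, two independent experiments; mean ± SEM.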

[2] = biological target: Sphingosine kinase 1 (Homo sapiens) (UniProt Q9NYA1); experiment: Inhibition of SK1 (unknown origin) at 10 uM using sphingosine as substrate preincubated for 15 mins followed by substrate addition and measured after 30 mins by fluorescence based assay relative to control; summary of the method: as §1
Ramos [3] = experiment: Induction of apoptosis in human Ramos cells assessed as increase in cleaved PARP1 protein expression at 0.1 uM after 2 to 8 hrs in presence of caspace-inhibitor Q-VD-Oph by immunoblotting analysis; format: functional, cell-based
Summary of the method: (§2)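 Ramos cells exposed to compound for 2-8 h at concentrations chosen from the cytotoxicity data, with or without the pan-caspase inhibitor Q-VD-OPh (10 μM). Cells were harvested, lysed and immunoblotted with mouse anti-PARP1, using GAPDH as loading control. Detection used IRDye800/680 secondary antibodies on an infrared imager.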

Homo sapiens [4] = organism: Homo sapiens; experiment: Induction of apoptosis in human Jurkat J16 cells assessed as caspase-3 activation at 0.1 uM using AcDEVD-AMC as substrate preincubated for up to 8 hrs followed by substrate addition and measured after 60 mins by spectrophotometric method; format: functional, cell-based
Summary of the method: (§3)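 Cells in 96-well plates treated for up to 8 h, alongside staurosporine 2.5 μM as positive control. Lysis in caspase buffer (20 mM HEPES, 84 mM KCl, 10 mM MgCl₂, 200 μM EDTA/EGTA, 0.5% NP-40, protease inhibitors), then reaction buffer with Ac-DEVD-AMC added. AMC fluorescence increase followed at 37 °C for at least 60 min.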

[5] = Antiproliferative activity against human Jurkat J16 cells assessed as reduction in cell viability after 24 hrs by resazurin dye-based spectrophotometric method; format: functional
Summary of the method: (§4)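 Cells (DSMZ stock) seeded at 0.5 x 10⁶ cells/mL and exposed to escalating compound concentrations (up to 30 μM) for 24 or 72 h; resazurin 40 μM added for the final 3 h. Resorufin fluorescence read at ex 535/em 590 nm. Viability normalized to 0.1% DMSO controls (100%). IC50 from nonlinear regression; mean of three independent experiments.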

Ramos [6] = experiment: Antiproliferative activity against human Ramos cells assessed as reduction in cell viability after 72 hrs by resazurin dye-based spectrophotometric method; format: functional; summary of the method: as §4
Ramos [7] = experiment: Induction of apoptosis in human Ramos cells assessed as caspase-3 activation at 0.3 uM using AcDEVD-AMC as substrate preincubated for up to 8 hrs followed by substrate addition and measured after 60 mins by spectrophotometric method; format: functional, cell-based; summary of the method: as §3
Ramos [8] = experiment: Induction of apoptosis in human Ramos cells assessed as caspase-3 activation at 0.1 uM using AcDEVD-AMC as substrate preincubated for up to 8 hrs followed by substrate addition and measured after 60 mins by spectrophotometric method; format: functional, cell-based; summary of the method: as §3
[9] = Antiproliferative activity against human Jurkat J16 cells assessed as reduction in cell viability after 72 hrs by resazurin dye-based spectrophotometric method; format: functional; summary of the method: as §4
Homo sapiens [10] = organism: Homo sapiens; experiment: Induction of apoptosis in human Jurkat J16 cells assessed as caspase-3 activation at 0.3 uM using AcDEVD-AMC as substrate preincubated for up to 8 hrs followed by substrate addition and measured after 60 mins by spectrophotometric method; format: functional, cell-based; summary of the method: as §3
Ramos [11] = experiment: Antiproliferative activity against human Ramos cells assessed as reduction in cell viability after 24 hrs by resazurin dye-based spectrophotometric method; format: functional; summary of the method: as §4
Ramos [12] = experiment: Induction of apoptosis in human Ramos cells assessed as increase in cleaved PARP1 protein expression at 0.1 uM after 2 to 8 hrs by immunoblotting analysis; format: functional, cell-based; summary of the method: as §2
Ramos [13] = experiment: Induction of apoptosis in human Ramos cells assessed as caspase-3 activation at 2.5 uM using AcDEVD-AMC as substrate preincubated for up to 8 hrs followed by substrate addition and measured after 60 mins by spectrophotometric method; format: functional, cell-based
Summary of the method: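 Ramos cells (DSMZ) plated in 96-well plates and treated for up to 8 h. Cells were then lysed in caspase buffer (20 mM HEPES, 84 mM KCl, 10 mM MgCl2, 200 µM EDTA/EGTA, 0.5% NP-40, protease inhibitors). Reaction buffer with Ac-DEVD-AMC was added, and AMC fluorescence increase was read at 37 °C for at least 60 min. Positive control: staurosporine 2.5 µM.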

Ramos [14] = experiment: Induction of apoptosis in human Ramos cells assessed as increase in cleaved PARP1 protein expression at 1 uM after 2 to 8 hrs by immunoblotting analysis; format: functional, cell-based; summary of the method: as §2
Homo sapiens [15] = organism: Homo sapiens; experiment: Induction of apoptosis in human Jurkat J16 cells assessed as caspase-3 activation at 1 uM using AcDEVD-AMC as substrate preincubated for up to 8 hrs followed by substrate addition and measured after 60 mins by spectrophotometric method; format: functional, cell-based; summary of the method: as §3
Ramos [16] = experiment: Induction of apoptosis in human Ramos cells assessed as increase in cleaved PARP1 protein expression at 1 uM after 2 to 8 hrs in presence of caspace-inhibitor Q-VD-Oph by immunoblotting analysis; format: functional, cell-based; summary of the method: as §2
Ramos [17] = experiment: Induction of apoptosis in human Ramos cells assessed as caspase-3 activation at 1 uM using AcDEVD-AMC as substrate preincubated for up to 8 hrs followed by substrate addition and measured after 60 mins by spectrophotometric method; format: functional, cell-based; summary of the method: as §3
Homo sapiens [18] = organism: Homo sapiens; experiment: Induction of apoptosis in human Jurkat J16 cells assessed as caspase-3 activation at 3 uM using AcDEVD-AMC as substrate preincubated for up to 8 hrs followed by substrate addition and measured after 60 mins by spectrophotometric method; format: functional, cell-based; summary of the method: as §3
Ramos [19] = experiment: Induction of apoptosis in human Ramos cells assessed as increase in cleaved PARP1 protein expression at 10 uM after 2 to 8 hrs by immunoblotting analysis; format: functional, cell-based; summary of the method: as §2
Ramos [20] = experiment: Induction of apoptosis in human Ramos cells assessed as increase in cleaved PARP1 protein expression at 10 uM after 2 to 8 hrs in presence of caspace-inhibitor Q-VD-Oph by immunoblotting analysis; format: functional, cell-based; summary of the method: as §2
Ramos [21] = experiment: Induction of apoptosis in human Ramos cells assessed as caspase-3 activation at 10 uM using AcDEVD-AMC as substrate preincubated for up to 8 hrs followed by substrate addition and measured after 60 mins by spectrophotometric method; format: functional, cell-based; summary of the method: as §3
Ramos [22] = experiment: Induction of apoptosis in human Ramos cells assessed as caspase-3 activation at 3 uM using AcDEVD-AMC as substrate preincubated for up to 8 hrs followed by substrate addition and measured after 60 mins by spectrophotometric method; format: functional, cell-based; summary of the method: as §3
Homo sapiens [23] = organism: Homo sapiens; experiment: Induction of apoptosis in human Jurkat J16 cells assessed as caspase-3 activation at 10 uM using AcDEVD-AMC as substrate preincubated for up to 8 hrs followed by substrate addition and measured after 60 mins by spectrophotometric method; format: functional, cell-based; summary of the method: as §3

Sequence of Sphingosine kinase 1 (Homo sapiens) (Q9NYA1 whole entry): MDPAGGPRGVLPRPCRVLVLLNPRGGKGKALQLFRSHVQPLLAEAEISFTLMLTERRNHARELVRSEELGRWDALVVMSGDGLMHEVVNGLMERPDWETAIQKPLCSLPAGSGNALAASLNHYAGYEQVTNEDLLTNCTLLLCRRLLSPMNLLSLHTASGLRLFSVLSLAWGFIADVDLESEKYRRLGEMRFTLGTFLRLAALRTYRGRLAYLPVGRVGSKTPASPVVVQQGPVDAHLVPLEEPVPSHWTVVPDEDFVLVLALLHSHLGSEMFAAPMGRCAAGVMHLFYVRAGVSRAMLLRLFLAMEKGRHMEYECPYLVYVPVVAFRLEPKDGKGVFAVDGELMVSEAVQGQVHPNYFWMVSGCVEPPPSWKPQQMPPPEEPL

Row | SMILES | inhibition [1] [%] | inhibition [2] [%] | IC50 [5] [nM] | IC50 (Ramos [6]) [nM] | Activity (Ramos [7]) | IC50 [9] [nM] | Activity (Homo sapiens [10]) | IC50 (Ramos [11]) [nM] | Activity (Ramos [14]) | Activity (Homo sapiens [15]) | Activity (Ramos [16]) | Activity (Ramos [17]) | Activity (Homo sapiens [18]) | Activity (Ramos [22]) | other results
1 | Nc1cc(-c2c[nH]c3ncccc23)cc(N)n1 | 87 | 18 | 110 | 70 | Active | 60 | Active | 110 |  |  |  |  |  |  | Activity (Ramos [3]): inactive; Activity (Homo sapiens [4]): Active; Activity (Ramos [8]): Active; Activity (Ramos [12]): Active
2 | CN[C@@H]1C[C@H]2O[C@@](C)([C@@H]1OC)n1c3ccccc3c3c4c(c5c6ccccc6n2c5c31)C(=O)NC4 |  |  |  |  |  |  |  |  |  |  |  |  |  |  | Activity (Ramos [13]): Active
3 | c1ccc(CNc2ccc(-c3c[nH]c4ncccc34)cn2)cc1 |  |  | 240 | 180 | Active | 110 | Active | 300 | Active | Active | inactive | Active |  |  | 
4 | Nc1cc(-c2c[nH]c3ncccc23)nc(N)n1 |  |  | 430 | 240 | Active | 210 | Active | 370 | Active | Active | inactive | Active |  |  | 
5 | COc1cc(-c2c[nH]c3ncccc23)nc(N)n1 |  |  | 5560 | 3900 |  | 3080 |  | 6040 |  |  |  |  | Active | Active | Activity (Ramos [19]): Active; Activity (Ramos [20]): inactive; Activity (Ramos [21]): Active; Activity (Homo sapiens [23]): Active
6 | Nc1cc(-c2c[nH]c3ncccc23)ccn1 | 39 | 10 | 870 | 600 |  | 480 |  | 970 | Active | Active | inactive | Active | Active | Active | 
7 | Nc1nccc(-c2c[nH]c3ncccc23)n1 [MERIOLIN 1] | 72 | 10 | 4530 | 3730 |  | 2740 |  | 4800 |  |  |  |  | Active | Active | Activity (Ramos [19]): Active; Activity (Ramos [20]): inactive; Activity (Ramos [21]): Active; Activity (Homo sapiens [23]): Active

Source: ChEMBL document CHEMBL4346731, “Novel meriolin derivatives as rapid apoptosis inducers” (Bioorg Med Chem, 2019)
